This is an account of results in ChEMBL document CHEMBL3763121, “Synthesis, biological evaluation and structural analysis of novel peripherally active morphiceptin analogs” (Bioorg Med Chem, 2016).

A word on the EC50: it is the concentration that produces a half-maximal response. What is called Ki is a dissociation constant, usually derived from enzyme kinetics or from competition with a known ligand. High values mean lower affinity, low ones higher affinity.

The target in data set [1] is T1, Kappa-type opioid receptor (Homo sapiens, UniProt P41145). The data set is described as follows: Agonist activity at human recombinant KOR expressed in CHO cells at 1 uM by calcium mobilization assay. Type of data set: functional, cell-based. For orientation: Calcium assays in cells follow changes in intracellular calcium, usually with a dye or a luminescent sensor.
T1 sequence (P41145 whole entry): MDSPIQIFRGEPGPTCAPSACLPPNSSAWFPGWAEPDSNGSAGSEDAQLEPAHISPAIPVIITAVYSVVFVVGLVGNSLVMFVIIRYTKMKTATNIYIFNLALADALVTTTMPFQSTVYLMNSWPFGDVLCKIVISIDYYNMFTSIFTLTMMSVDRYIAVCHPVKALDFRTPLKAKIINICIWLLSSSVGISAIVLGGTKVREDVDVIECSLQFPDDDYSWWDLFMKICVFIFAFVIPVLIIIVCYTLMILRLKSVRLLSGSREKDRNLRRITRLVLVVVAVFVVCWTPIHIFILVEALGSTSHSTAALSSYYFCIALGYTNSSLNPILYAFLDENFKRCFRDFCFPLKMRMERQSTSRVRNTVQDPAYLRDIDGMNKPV

Data set [2] deals with T2, Mu-type opioid receptor (Homo sapiens, UniProt P35372). Description: Agonist activity at human recombinant MOR expressed in CHO cells by calcium mobilization assay. Type of data set: functional, cell-based.
T2 sequence (P35372 whole entry): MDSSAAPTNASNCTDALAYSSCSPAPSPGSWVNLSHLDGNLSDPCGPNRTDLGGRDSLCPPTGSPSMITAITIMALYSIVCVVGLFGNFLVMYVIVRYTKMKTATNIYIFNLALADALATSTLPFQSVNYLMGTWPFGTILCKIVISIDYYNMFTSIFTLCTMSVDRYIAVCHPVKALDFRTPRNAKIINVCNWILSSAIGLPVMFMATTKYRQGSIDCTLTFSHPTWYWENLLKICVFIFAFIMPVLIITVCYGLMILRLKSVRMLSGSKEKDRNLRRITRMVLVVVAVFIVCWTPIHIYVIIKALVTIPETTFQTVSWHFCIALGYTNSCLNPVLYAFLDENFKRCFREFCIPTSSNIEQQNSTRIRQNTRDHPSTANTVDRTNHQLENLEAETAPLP
In data set [3] the target is Delta-type opioid receptor (Homo sapiens) (UniProt P41143). The data set is described as follows: Agonist activity at human recombinant DOR expressed in CHO cells at 1 uM by calcium mobilization assay. Format: functional, cell-based.
Sequence of Delta-type opioid receptor (Homo sapiens) (P41143 whole entry): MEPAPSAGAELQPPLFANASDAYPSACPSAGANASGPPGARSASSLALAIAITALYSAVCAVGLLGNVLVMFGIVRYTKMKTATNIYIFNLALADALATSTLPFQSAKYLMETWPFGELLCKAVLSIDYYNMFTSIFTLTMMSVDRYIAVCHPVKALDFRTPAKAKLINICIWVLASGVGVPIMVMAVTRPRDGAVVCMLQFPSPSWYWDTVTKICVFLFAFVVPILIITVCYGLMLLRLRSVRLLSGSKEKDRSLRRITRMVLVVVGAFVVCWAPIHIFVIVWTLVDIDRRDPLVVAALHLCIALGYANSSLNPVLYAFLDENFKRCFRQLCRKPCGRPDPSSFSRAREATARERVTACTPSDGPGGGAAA
Data set [4] is described as follows: Retention time of compound by RP-HPLC analysis. Format: physicochemical. The gist of the method:
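Solvent A was 0.1% TFA in water and B was 80% acetonitrile with 0.1% TFA. Linear gradient of 0–100% B over 50 min at 1 ml/min.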

The target of data set [5] is Mu-type opioid receptor (Rattus norvegicus, UniProt P33535). Description: Displacement of [3H]DAMGO from MOR in Wistar rat brain homogenate by scintillation counting analysis. Type of data set: tissue-based. The procedure, abridged: (§1)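 Competitive radioligand displacement in brain homogenates from adult male Wistar rats: [3H]DAMGO for MOR, [3H][Ile5,6]deltorphin-2 for DOR. IC50 read from logarithmic dose–displacement curves and converted to Ki. Three independent experiments, each in duplicate.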
Sequence of Mu-type opioid receptor (Rattus norvegicus, UniProt P33535) (P33535 whole entry): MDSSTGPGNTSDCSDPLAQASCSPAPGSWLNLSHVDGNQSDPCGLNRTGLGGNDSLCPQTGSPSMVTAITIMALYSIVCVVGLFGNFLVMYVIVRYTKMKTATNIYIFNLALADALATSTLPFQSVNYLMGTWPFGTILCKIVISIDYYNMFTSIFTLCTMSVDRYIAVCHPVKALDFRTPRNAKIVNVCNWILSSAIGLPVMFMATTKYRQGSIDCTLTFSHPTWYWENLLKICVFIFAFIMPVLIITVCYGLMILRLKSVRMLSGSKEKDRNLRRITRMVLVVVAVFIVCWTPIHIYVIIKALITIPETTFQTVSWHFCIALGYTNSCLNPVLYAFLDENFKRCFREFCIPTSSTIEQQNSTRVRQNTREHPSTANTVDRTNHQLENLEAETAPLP
In general terms: Displacement assays read how much labelled ligand stays bound in the presence of the test substance.

In data set [6] the target is Delta-type opioid receptor (Rattus norvegicus, UniProt P33533). The data set is described as follows: Displacement of [3H][Ile5,6]deltorphin-2 from DOR in Wistar rat brain homogenate by scintillation counting analysis. Type of data set: tissue-based. The gist of the method: as §1
Sequence of Delta-type opioid receptor (P33533 whole entry): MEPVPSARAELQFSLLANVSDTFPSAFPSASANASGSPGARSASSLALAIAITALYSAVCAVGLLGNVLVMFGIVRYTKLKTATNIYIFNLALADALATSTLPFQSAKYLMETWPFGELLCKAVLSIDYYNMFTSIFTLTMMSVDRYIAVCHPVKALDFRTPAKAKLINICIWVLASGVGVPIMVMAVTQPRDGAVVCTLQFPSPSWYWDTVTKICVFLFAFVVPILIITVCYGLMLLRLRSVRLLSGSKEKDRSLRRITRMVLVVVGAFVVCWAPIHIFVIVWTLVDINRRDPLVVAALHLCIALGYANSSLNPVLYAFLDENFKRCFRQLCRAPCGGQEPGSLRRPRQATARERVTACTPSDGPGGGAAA
Data set [7] has as its target Kappa-type opioid receptor (Cavia porcellus, UniProt P41144). Description: Displacement of [3H]nor-BNI from KOR in Dunkin Hartley guinea pig brain homogenate by scintillation counting analysis. Type of data set: tissue-based. The gist of the method:
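KOR affinity measured by competitive displacement of [3H]nor-BNI in guinea pig brain membranes. IC50 taken from logarithmic dose–displacement curves and converted to Ki. Three independent experiments run in duplicate.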

For data set [8], the target named is T1, Kappa-type opioid receptor. Description: Agonist activity at human recombinant KOR expressed in CHO cells by calcium mobilization assay. Format: functional, cell-based. The procedure, abridged: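 CHO cells stably co-expressing human recombinant KOR and the C-terminally modified chimeric G protein Gαqi5. Calcium mobilization read-out. Concentration–response curves fitted with a sigmoidal equation that includes baseline, Emax and Hill coefficient. Potency reported as pEC50, the negative log molar concentration giving 50% of the maximal effect. Efficacy reported as intrinsic activity, the ligand Emax relative to the standard agonist Emax.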

Data set [9] concerns the target T1, Kappa-type opioid receptor. Description: Intrinsic activity at human recombinant KOR expressed in CHO cells at 1 uM by calcium mobilization assay relative to dynorphin A. Type of data set: functional, cell-based.
The target of data set [10] is T2, Mu-type opioid receptor. Description: Agonist activity at human recombinant MOR expressed in CHO cells at 1 uM by calcium mobilization assay. Format: functional, cell-based.

Activity calls are given as the source filed them. No cut-off for these calls is given here. Where a SMILES comes first, the peptide text is derived from it.

Sequence of Kappa-type opioid receptor (Cavia porcellus, UniProt P41144) (P41144 whole entry): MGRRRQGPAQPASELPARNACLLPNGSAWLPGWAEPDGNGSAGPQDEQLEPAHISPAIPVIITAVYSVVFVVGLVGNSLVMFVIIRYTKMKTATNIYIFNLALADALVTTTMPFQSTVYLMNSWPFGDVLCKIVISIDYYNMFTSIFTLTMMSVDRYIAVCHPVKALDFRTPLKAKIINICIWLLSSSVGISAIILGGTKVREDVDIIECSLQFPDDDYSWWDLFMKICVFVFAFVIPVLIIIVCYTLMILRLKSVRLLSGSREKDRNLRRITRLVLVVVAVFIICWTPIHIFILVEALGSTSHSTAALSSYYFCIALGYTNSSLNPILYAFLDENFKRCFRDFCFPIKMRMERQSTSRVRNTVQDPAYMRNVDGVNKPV

`CC1(C)SSC(C)(C)[C@@H](NC(=O)[C@@H](N)Cc2ccc(O)cc2)C(=O)NCC(=O)N[C@@H](Cc2ccccc2)C(=O)N[C@H]1C(=O)O`: the result in [1] was inactive.
On to `NC(=O)[C@@H]1CC(F)(F)CN1C(=O)[C@H](Cc1ccccc1)NC(=O)[C@@H]1CC(F)(F)CN1C(=O)[C@@H](N)Cc1ccc(O)cc1`, for which the EC50 at Mu-type opioid receptor [2] was 398 nM. In addition, the result in [3] and in [1] was inactive. Also, in data set [4], the Retention_time worked out at 14.56 min. Further, the Ki was 106 nM at Mu-type opioid receptor [5], over 1000 nM in data set [6] and over 1000 nM in [7].
As for `NC(=O)[C@H]1CC(F)(F)CN1C(=O)[C@H](Cc1ccccc1)NC(=O)[C@@H]1CC(F)(F)CN1C(=O)[C@@H](N)Cc1ccc(O)cc1`, the EC50 was 4.68 nM at Mu-type opioid receptor [2] and 813 nM in data set [8]. Also, in data set [3], the outcome was inactive. Besides, the Intrinsic activity in data set [9] came to 0.84. The Retention_time in [4] is 14.99 min. Further, the Ki on Mu-type opioid receptor [5] was 0.37 nM; in data set [6] it was over 1000 nM; in data set [7], 386 nM.
Take `NC(=O)[C@@H]1CCCN1C(=O)[C@H](Cc1ccccc1)NC(=O)[C@@H]1CCCN1C(=O)[C@@H](N)Cc1ccc(O)cc1` [MORPHICEPTIN] (H-YPFP-NH2): the EC50 at Mu-type opioid receptor [2] is 741 nM. For the same compound, the result in data set [3] and in data set [1] was inactive. Besides, the figures for the Ki (on Mu-type opioid receptor [5]; in [6]; in data set [7]) were 36.4 nM, over 1000 nM and over 1000 nM, respectively.
On to `C[C@H](NC(=O)[C@@H](N)Cc1ccc(O)cc1)C(=O)N[C@@H](Cc1ccccc1)C(=O)NCC(=O)N[C@@H](Cc1ccc(O)cc1)C(=O)N1CCC[C@H]1C(=O)N[C@@H](CO)C(N)=O`, for which the outcome in [1] was inactive.
With `NC(=O)[C@@H]1CCCN1C(=O)[C@H](Cc1ccccc1)NC(=O)[C@H]1CC(F)(F)CN1C(=O)[C@@H](N)Cc1ccc(O)cc1`, the result (at Mu-type opioid receptor [10]; in [3]; in [1]) was inactive. The Retention_time in [4] worked out at 14.1 min. For the same compound, the Ki (at Mu-type opioid receptor [5]; in [6]; in data set [7]) was over 1000 nM throughout.
As to `NC(=O)[C@H]1CC(F)(F)CN1C(=O)[C@H](Cc1ccccc1)NC(=O)[C@@H]1CCCN1C(=O)[C@@H](N)Cc1ccc(O)cc1`, on Mu-type opioid receptor [2], the EC50 was 20.4 nM. For the same compound, the result in data set [3] was inactive. In data set [4], this compound returned a Retention_time of 14.22 min. The figures for the Ki (on Mu-type opioid receptor [5]; in [6]; in [7]) were 13.3 nM, over 1000 nM and over 1000 nM, respectively.
